Calls of active or inactive are those of the source. The rule behind the calls is not given here.
Assays:
[1] = system: Trypanosoma brucei brucei; experiment: Antitrypanosomal activity against wild type Trypanosoma brucei brucei Lister 427 after 3 days by alamar blue assay; assay type: functional, organism-based
Summary of the method: (§1)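 Bloodstream-form T. b. brucei (wild-type s427; TbAT1-KO, made from s427 by TbAT1 deletion; B48, selected from TbAT1-KO in vitro on pentamidine, lacking functional HAPT1). Cells were exposed to compound for 48 h, then resazurin (Alamar blue) was added for a further 24 h. A single fluorescence reading gave EC50.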

[2] = system: Trypanosoma brucei brucei; experiment: Antitrypanosomal activity against diminazene aceturate-resistant TbAT1 gene-deficient Trypanosoma brucei brucei AT1-KO after 3 days by alamar blue assay; assay type: functional, organism-based; summary of the method: as §1
[3] = system: Trypanosoma brucei brucei; experiment: Resistance factor, ratio of EC50 for diminazene aceturate-resistant TbAT1 gene-deficient Trypanosoma brucei brucei AT1-KO to EC50 for wild type Trypanosoma brucei brucei Lister 427; assay type: functional
Summary of the method: (§2)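 Resistance factor is the EC50 in the resistant line (TbAT1-KO or B48) divided by the EC50 in wild-type s427. […] Resistant and wild-type EC50s were compared by Student t-test.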

[4] = system: Trypanosoma brucei brucei; experiment: Antitrypanosomal activity against diminazene-, pentamidine-, and melaminophenyl arsenical-resistant HAPT1-deficient Trypanosoma brucei brucei B48 after 3 days by alamar blue assay; assay type: functional, organism-based; summary of the method: as §1
[5] = system: Trypanosoma brucei brucei; experiment: Resistance factor, ratio of EC50 for diminazene-, pentamidine-, and melaminophenyl arsenical-resistant HAPT1-deficient Trypanosoma brucei brucei B48 to EC50 for wild type Trypanosoma brucei brucei Lister 427; assay type: functional; summary of the method: as §2
[6] = Inhibition of Trypanosoma brucei brucei HAPT1 assessed as [3H]-pentamidine uptake after 60 secs by scintillation counting
Summary of the method: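 HAPT1 transport: late-log T. b. brucei grown in HMI-9 + 10% FBS, washed into HEPES/bicarbonate assay buffer with 14 mM glucose, pH 7.3. [³H]-pentamidine at 30 nM final for 60 s with inhibitor; stopped with 2 mM ice-cold unlabeled pentamidine and spin through oil. Scintillation counting, sigmoid fit for Ki; triplicates, ≥3 independent experiments.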

[7] = Inhibition of Trypanosoma brucei brucei LAPT1 assessed as [3H]-pentamidine uptake after 120 secs by scintillation counting
Summary of the method: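 LAPT1 transport: late-log trypanosomes from HMI-9/10% FBS culture washed into pH 7.3 HEPES-bicarbonate-glucose buffer; 1 μM final [³H]-pentamidine uptake over 120 s with competitor. Uptake terminated with 2 mM ice-cold pentamidine and oil centrifugation; counted by scintillation, Ki from sigmoid curves; triplicate, at least three separate occasions.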

[8] = system: Trypanosoma brucei rhodesiense; experiment: Antitrypanosomal activity against Trypanosoma brucei rhodesiense STIB900 infected in rat L6 cells after 72 hrs by alamar blue assay; assay type: functional, organism-based
L6 = experiment: Cytotoxicity against rat L6 cells after 72 hrs by alamar blue assay; assay type: cell-based
[9] = Selectivity index, ratio of EC50 for rat L6 cells to EC50 for Trypanosoma brucei rhodesiense STIB900; assay type: toxicity, cell-based; settings: for selectivity ratio: L6 cells, read-out: Ratio EC50
Summary of the method: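 Ratio of EC₅₀ in L6 cells to EC₅₀ against T. b. rhodesiense STIB900, both from Alamar blue assays.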

[10] = Cytotoxicity against human HEK cells after 3 days by alamar blue assay; assay type: cell-based, HEK293; settings: Homo sapiens, HEK293, 72 h
Summary of the method: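 Human embryonic kidney cells tested by resazurin (Alamar blue) assay: 48 h with compound, then 24 h more after dye addition, single reading; EC₅₀ derived.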

[11] = Selectivity index, ratio of EC50 for human HEK cells to EC50 for wild type Trypanosoma brucei brucei Lister 427; assay type: toxicity, cell-based, HEK293; settings: for selectivity ratio: HEK cells, read-out: Ratio EC50
Summary of the method: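 Ratio of EC₅₀ in HEK cells to EC₅₀ in wild-type T. b. brucei s427, both from resazurin assays.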

[12] = system: Trypanosoma brucei brucei; experiment: Antitrypanosomal activity against Trypanosoma brucei brucei bloodstream forms assessed as decrease in cell count at 0.25 uM treated for 48 hrs followed by washout after 30 mins and measured after 48 hrs by hemocytometric analysis; assay type: functional, organism-based
Summary of the method: (§3)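 T. b. brucei bloodstream forms seeded at 10⁵ cells/mL with 0.25 μM compound; drug removed by centrifugation (1100g) after 30 min or 4 h and cells resuspended in drug-free fresh medium, or fresh medium still containing 0.25 μM compound; drug-free control run alongside. Growth followed over 48 h by microscopic hemocytometer counts in triplicate, averages reported.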

[13] = system: Trypanosoma brucei brucei; experiment: Antitrypanosomal activity against Trypanosoma brucei brucei bloodstream forms assessed as decrease in cell count at 0.25 uM treated for 48 hrs followed by washout after 4 hrs by hemocytometric analysis; assay type: functional, organism-based; summary of the method: as §3
[14] = system: Trypanosoma brucei brucei; experiment: Antitrypanosomal activity against Trypanosoma brucei brucei bloodstream forms assessed as decrease in cell count at 0.25 uM treated for 48 hrs followed by washout after 4 hrs measured after 44 hrs by hemocytometric analysis; assay type: functional, organism-based; summary of the method: as §3
[15] = system: Trypanosoma brucei brucei; experiment: Antitrypanosomal activity against wild type Trypanosoma brucei brucei Lister 427 assessed as decrease in viability at 70 to 120 times EC50 after 8 hrs by propidium iodide staining-based fluorescence microscopic analysis; assay type: functional, organism-based
Summary of the method: (§4)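 Real-time propidium iodide integrity assay: 5 × 10⁵ trypanosomes per well in HMI-9 plus 10% FBS containing 9 μM PI, 37 °C, 5% CO₂. Fluorescence read on a plate fluorimeter (ex 544/em 620 nm) every 2 min for 250 cycles, more than 8 h. Strains run in parallel on one plate.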

[16] = system: Trypanosoma brucei brucei; experiment: Antitrypanosomal activity against wild type Trypanosoma brucei brucei Lister 427 assessed as decrease in viability at > 3.3 uM after 8 hrs by propidium iodide staining-based fluorescence microscopic analysis; assay type: functional, organism-based; summary of the method: as §4
[17] = system: Trypanosoma brucei brucei; experiment: Antitrypanosomal activity against diminazene aceturate-resistant TbAT1 gene-deficient Trypanosoma brucei brucei AT1-KO assessed as decrease in viability at > 3.3 uM after 8 hrs by propidium iodide staining-based fluorescence microscopic analysis; assay type: functional, organism-based
Summary of the method: (§5)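 Trypanosomes at 5 × 10⁵ cells/well in HMI-9 with 10% FBS and 9 μM propidium iodide, with compound at a range of concentrations. Fluorescence (ex 544, em 620 nm) was read every 2 min for 250 cycles (>8 h) at 37 °C and 5% CO2. All three strains ran in parallel on one plate, with drug-free controls.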

[18] = system: Trypanosoma brucei brucei; experiment: (§6) Antitrypanosomal activity against diminazene-, pentamidine-, and melaminophenyl arsenical-resistant HAPT1-deficient Trypanosoma brucei brucei B48 harboring HAPT mutant gene assessed as decrease in viability at > 3.3 uM after 8 hrs by propidium iodide staining-based fluorescence microscopic analysis; assay type: functional, organism-based; summary of the method: as §5
[19] = system: Trypanosoma brucei brucei; experiment: Antitrypanosomal activity against diminazene aceturate-resistant TbAT1 gene-deficient Trypanosoma brucei brucei AT1-KO assessed as decrease in viability at 15 times EC50 after 8 hrs by propidium iodide staining-based fluorescence microscopic analysis; assay type: functional, organism-based; summary of the method: as §5
[20] = system: Trypanosoma brucei brucei; experiment: as §6, with “15 times EC50” for “> 3.3 uM”; assay type: functional, organism-based; summary of the method: as §5
[21] = system: Trypanosoma brucei brucei; experiment: Antitrypanosomal activity against wild type Trypanosoma brucei brucei Lister 427 assessed as decrease in viability at >700 times EC50 after 8 hrs by propidium iodide staining-based fluorescence microscopic analysis; assay type: functional, organism-based; summary of the method: as §4
[22] = Trypanosoma brucei, Lister 427, 72 h
[23] = Trypanosoma brucei, AT1-KO, 72 h
[24] = Trypanosoma brucei, STIB900, 72 h

| SMILES | EC50 [1, 22] [nM] | EC50 [2, 23] [nM] | Ratio EC50 [3] | EC50 ([4]; Trypanosoma brucei, B48, 72 h) [nM] | Ratio EC50 [5] | Ki [7] [nM] | EC50 [8, 24] [nM] | EC50 (L6; Rattus norvegicus, L6, 72 h) [nM] | selectivity ratio [9] | EC50 [10] [nM] | selectivity ratio [11] | further results |
| --- | --- | --- | --- | --- | --- | --- | --- | --- | --- | --- | --- | --- |
| N=C(N)c1ccc(OCCCCCOc2ccc(C(=N)N)cc2)cc1 [PENTAMIDINE] | 8 | 9 | 1.1 | 567 | 70.9 | 56200 |  |  |  |  |  | Ki [6]: 36 nM |
| O=C(c1ccc(C[P+](C2CCCCC2)(C2CCCCC2)C2CCCCC2)cc1)c1ccc(C[P+](C2CCCCC2)(C2CCCCC2)C2CCCCC2)cc1.[Br-].[Br-] | 140 | 230 | 1.6 | 250 | 1.8 | 39000 | 197 | 32700 | 166 | > 300000 | > 2100 |  |
| Cc1ccc([P+](Cc2ccc(Oc3ccc(C[P+](c4ccc(C)cc4)(c4ccc(C)cc4)c4ccc(C)cc4)cc3)cc2)(c2ccc(C)cc2)c2ccc(C)cc2)cc1.[Br-].[Br-] | 24 | 25 | 1 | 21 | 0.8 |  | 170 | 2340 | 14 | 85700 | 3570 | Activity [12]: inactive; Activity [13]: Active; Activity [14]: Active |
| CC(=O)N(c1ccc(C[P+](c2ccc(C)cc2)(c2ccc(C)cc2)c2ccc(C)cc2)cc1)c1ccc(C[P+](c2ccc(C)cc2)(c2ccc(C)cc2)c2ccc(C)cc2)cc1.[Br-].[Br-] | 320 | 300 | 0.9 | 290 | 0.9 | 3600 | 159 | 21800 | 137 | > 300000 | > 930 | Ki [6]: 9200 nM |
| O=C(c1ccc(C[P+](c2ccccc2)(c2ccccc2)c2ccccc2)cc1)c1ccc(C[P+](c2ccccc2)(c2ccccc2)c2ccccc2)cc1.[Br-].[Br-] | 240 | 360 | 1.5 | 380 | 1.6 | 49000 | 260 | 73300 | 282 | > 300000 | > 1250 |  |
| CCCCCC[P+](CCCCCC)(CCCCCC)Cc1ccc(C(=O)c2ccc(C[P+](CCCCCC)(CCCCCC)CCCCCC)cc2)cc1.[Br-].[Br-] | 38 | 47 | 1.2 | 35 | 0.9 | 25000 | 112 | 1110 | 10 | 16600 | 438 |  |
| C[P+](C)(C)Cc1ccc(C(=O)c2ccc(C[P+](C)(C)C)cc2)cc1 | > 100000 | > 100000 |  | > 100000 |  | > 250000 | 127000 | > 173000 |  |  |  | Ki [6]: > 250000 nM |
| O=C(c1ccc(C[P+](c2ccccc2)(c2ccccc2)C2CCCCC2)cc1)c1ccc(C[P+](c2ccccc2)(c2ccccc2)C2CCCCC2)cc1.[Br-].[Br-] | 300 | 410 | 1.4 | 330 | 1.1 | 19000 | 430 | 65800 | 155 | > 300000 | > 1000 |  |
| CCCCCC[P+](CCCCCC)(CCCCCC)Cc1ccc(Cc2ccc(C[P+](CCCCCC)(CCCCCC)CCCCCC)cc2)cc1.[Br-].[Br-] | 33 | 33 | 1 | 39 | 1.2 | 9500 | 180 | 964 | 5 | 18100 | 543 | Activity [12]: inactive; Activity [13]: Active; Activity [14]: Active |
| CCCCC[P+](CCCCC)(CCCCC)Cc1ccc(C(=O)c2ccc(C[P+](CCCCC)(CCCCC)CCCCC)cc2)cc1.[Br-].[Br-] | 200 | 170 | 0.8 | 180 | 0.9 | 2200 | 289 | 8700 | 30 | 66800 | 338 | Activity [15]: Active; Activity [16]: Active; Activity [17]: Active; Activity [18]: Active; Ki [6]: 5200 nM; Activity [19]: Active; Activity [20]: Active |
| Cc1ccc([P+](Cc2ccc(Cc3ccc(C[P+](c4ccccc4)(c4ccccc4)c4ccc(C)cc4)cc3)cc2)(c2ccccc2)c2ccccc2)cc1.[Br-].[Br-] | 240 | 190 | 0.8 | 180 | 0.7 | 20000 | 200 | 4470 | 22 | > 300000 | > 1250 |  |
| Cc1ccc(C[P+](c2ccccc2)(c2ccccc2)c2ccccc2)cc1.[Br-] |  |  | 0.8 |  | 0.5 | 25000 |  |  |  |  |  | EC50 [8]: 364 nM; EC50 (L6; l6): 12900 nM; Ratio EC50 ([9]; l6): 35.5; EC50 [1]: 43 nM; EC50 [2]: 33 nM; EC50 [4]: 22 nM; Ratio EC50 ([11]; hek293): > 7000 |
| Cc1ccc(C[P+](c2ccccc2)(c2ccccc2)c2ccccc2)cc1 |  |  |  |  |  |  |  |  |  |  |  | Activity [21]: Active |
| O=C(c1ccc(C[P+](Cc2ccccc2)(c2ccccc2)c2ccccc2)cc1)c1ccc(C[P+](Cc2ccccc2)(c2ccccc2)c2ccccc2)cc1.[Br-].[Br-] | 810 | 1020 | 1.3 | 1030 | 1.3 |  | 480 | 32000 | 67 | > 300000 | > 370 |  |

From ChEMBL document CHEMBL2040794, “Synthesis and structure-activity analysis of new phosphonium salts with potent activity against African trypanosomes” (J Med Chem, 2012)
